Experimental data taken from ChEMBL document CHEMBL1135691, “Synthesis of novel N-1 (allyloxymethyl) analogues of 6-benzyl-1-(ethoxymethyl)-5-isopropyluracil (MKC-442, emivirine) with improved activity against HIV-1 and its mutants” (J Med Chem, 2002).
“And” between values parts separate entries of the source, which are not always exact repeats. Identical values can stand only once. Counter-ions that a name gives are not always drawn.

Columns and labels:
[1] = tested on: Human immunodeficiency virus 1; assay: (§1) Effective concentration required to achieve 50% inhibition of HIV-1 multiplication in MT-4-infected Y181C strain; assay type: functional; conditions: read-out: ED50 (the source's name)
Summary of the method: (§2)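 NNRTI-resistant HIV-1 strains infected MT-4 cells at 0.005 MOI. Cells were cultured with serial compound dilutions in RPMI 1640 with 10% heat-inactivated FCS and antibiotics for 6 days, alongside infected and uninfected no-compound controls. Viral expression was quantified indirectly by MTT assay. EC50 was interpolated from percent-inhibition versus concentration plots. Values are means of three separate experiments.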

[2] = tested on: Human immunodeficiency virus 1; assay: as §1; assay type: functional; conditions: read-out: ED50 (the source's name); summary of the method: as §2; remark: listed apart in the source
[3] = tested on: Human immunodeficiency virus 1; assay: Inhibition of HIV-1 IIIB replication in MT-4-infected wild type cells.; assay type: functional; conditions: read-out: ED50 (the source's name)
Summary of the method: (§3)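 MT-4 cells infected with wild-type HIV-1 (IIIB, H9-propagated stock, or HxB2 clone) at MOI 0.005 and cultured 6 days in RPMI 1640 with 10% heat-inactivated FCS and compound dilutions. Infected and uninfected controls without compound run in parallel. Virus expression measured indirectly by MTT. EC50 interpolated from inhibition–concentration plots. Mean of three experiments.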

MT4 = assay: (§4) Cytotoxic dose required to reduce the viability of normal uninfected MT-4 cells by 50%; assay type: functional, Homo sapiens; conditions: read-out: CD50 (the source's name)
[4] = tested on: Human immunodeficiency virus 1; assay: Effective concentration required to achieve 50% inhibition of HIV-1 multiplication in MT-4-infected wild type cells; assay type: functional; conditions: read-out: ED50 (the source's name); summary of the method: as §3
[5] = tested on: Human immunodeficiency virus 1; assay: Effective concentration required to achieve 50% inhibition of HIV-1 multiplication in MT-4-infected Y181C+K103N strain; assay type: functional; conditions: read-out: ED50 (the source's name); summary of the method: as §2
[6] = Selective index (CD50 compared to ED50 against HIV-1 IIIB strain).; assay type: functional
Summary of the method: (§5)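 Ratio of CD50 to ED50. Both values come from 6-day MT-4 MTT assays: uninfected cultures for cytotoxicity, and cultures infected at MOI 0.005 with the named wild-type strain for antiviral effect. Each value was interpolated from inhibition–concentration plots and is the mean of three experiments.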

[7] = (§6) Selective index as the ratio of CD50 to that of ED50 against HIV-1 HxB2 strain.; assay type: functional; summary of the method: as §5
[8] = tested on: Human immunodeficiency virus 1; assay: Effective concentration required to achieve 50% inhibition of HIV-1 multiplication in MT-4-infected K103N strain; assay type: functional; conditions: read-out: ED50 (the source's name); summary of the method: as §2
[9] = as §4; assay type: cell-based, MT4; conditions: human, read-out: CD50 (the source's name)
[10] = as §6; summary of the method: as §5
[11] = Selective index as the ratio of CD50 to that of ED50 against HIV-1 IIIB strain.; summary of the method: as §5

Compound	EC50 [1]	EC50 [2]	EC50 [3]	CC50 (MT4; Homo sapiens, MT4)	CC50 (MT4)	EC50 [4]	EC50 [5]	SI [6]	SI [7]	EC50 [8]	CC50 [9]	SI [10]	SI [11]
CC(C)Nc1cccnc1N1CCN(C(=O)c2cc3cc(NS(C)(=O)=O)ccc3[nH]2)CC1 [DELAVIRDINE MESYLATE]	4500 nM	> 100000 nM	60 nM	42000 nM	> 42000 nM	190 nM	> 100000 nM	700	> 221	3000 nM			
C#CCOCn1c(Cc2cc(C)cc(C)c2)c(CC)c(=O)[nH]c1=O		> 100000 nM	3 nM	> 100000 nM			3000 nM	> 33300					
C=C(C)COCn1c(Cc2cc(C)cc(C)c2)c(C(C)C)c(=O)[nH]c1=O		15000 nM	0.15 nM	> 100000 nM			26000 nM	> 667000					
CCc1c(Cc2cc(C)cc(C)c2)n(COCC=C(C)C)c(=O)[nH]c1=O	450 nM	340 nM	0.3 nM	36000 nM	61000 nM	0.02 nM	> 100000 nM	120000	3.03e+06	90 nM			
C#CCOCn1c(Cc2ccccc2)c(C(C)C)c(=O)[nH]c1=O		> 100000 nM	7 nM	> 100000 nM			> 100000 nM	> 14300					
CCc1c(Cc2cccc3ccccc23)n(COCC=C(C)C)c(=O)[nH]c1=O			300 nM	> 100000 nM				> 333					
O=C1Nc2ccc(Cl)cc2[C@@](C#CC2CC2)(C(F)(F)F)O1 [EFAVIRENZ]	40 nM		10 nM	> 100000 nM		40 nM	2700 nM			350 nM			
C=C(C)COCn1c(Cc2cc(C)cc(C)c2)c(CC)c(=O)[nH]c1=O	4000 nM	360 nM	2.5 nM	> 100000 nM		8 nM	28000 nM	> 40000	> 12500	2200 nM			
C=CCOCn1c(Cc2ccccc2)c(C(C)C)c(=O)[nH]c1=O	3300 nM	100000 nM	4 nM	> 100000 nM		3 nM	> 100000 nM	> 25000	> 33300	900 nM			
CC(C)=CCOCn1c(Cc2cc(C)cc(C)c2)c(C(C)C)c(=O)[nH]c1=O		19000 nM	0.2 nM	> 100000 nM			28000 nM	> 500000					
C=CCOCn1c(Cc2cccc3ccccc23)c(CC)c(=O)[nH]c1=O			1000 nM	32000 nM				32					
C=CCOCn1c(Cc2cc(C)cc(C)c2)c(C(C)C)c(=O)[nH]c1=O		> 100000 nM	0.2 nM	30000 nM			> 100000 nM	150000					
C=CCOCn1c(Cc2cc(C)cc(C)c2)c(CC)c(=O)[nH]c1=O	70 nM	320 nM	4 nM	100000 nM	> 100000 nM	0.02 nM	10000 nM	25000	> 5e+06	20 nM			
CC(C)=CCOCn1c(Cc2ccccc2)c(C(C)C)c(=O)[nH]c1=O	> 100000 nM	> 100000 nM	30 nM	34000 nM		30 nM	> 100000 nM	1070	1120	3800 nM	32000 nM		
C=C(C)COCn1c(Cc2ccccc2)c(C(C)C)c(=O)[nH]c1=O	> 100000 nM	> 100000 nM	280 nM		40000 nM and > 100000 nM	50 nM	> 100000 nM			> 100000 nM		> 2000	142
C=C(C)COCn1c(Cc2cccc3ccccc23)c(CC)c(=O)[nH]c1=O			1000 nM	35000 nM				35					
Cc1ccnc2c1NC(=O)c1cccnc1N2C1CC1 [NEVIRAPINE]	22000 nM	> 100000 nM	380 nM	> 100000 nM		570 nM	> 100000 nM	> 263	> 175	4300 nM			
